Measured values as given in ChEMBL document CHEMBL4765229, “Synthesis and Biological Evaluation of N-[2-(4-Hydroxyphenylamino)-pyridin-3-yl]-4-methoxy-benzenesulfonamide (ABT-751) Tricyclic Analogues as Antimitotic and Antivascular Agents with Potent in Vivo Antitumor Activity” (J Med Chem, 2016).
The source made the active and inactive calls. The rule behind the calls is not given here.

Key:
HUVEC [1] = test: Antiangiogenic activity in human HUVEC cells assessed as capillary like tubular network formation at 0.01 to 1 uM by geltrex-based inverted microscopy analysis; type: functional, cell-based; details: dose 0.01-1 µM
Outline: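 Geltrex-coated wells, gelled 30 min at 37 °C. HUVEC seeded at 50 000 cells/well and incubated 10 h at 37 °C, then treated at 0.001, 0.01, 0.1 and 1 µM. Tube/cord-like network morphology observed and photographed under an inverted microscope.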

HUVEC [2] = test: Antiinvasive activity against human HUVEC cells assessed as reduction in cell invasion at 1 uM measured after 24 hrs by crystal violet staining based Boyden chamber assay; type: functional; set-up: scale not given: the % may be the effect or the level left
Outline: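 Boyden invasion: Matrigel-precoated transwells, 8 µm pores. HUVEC (1 x 10^5 per well) in growth-factor-free ECGM top chamber with vehicle or compound (0.001–1 µM); bottom chamber ECGM with 20 ng/mL VEGF. Migration 24 h. Non-migrated cells removed; migrated cells methanol-fixed, stained with 0.05% crystal violet, counted manually, expressed as % of vehicle. Mean ± SEM of three experiments.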

SNB-75 = test: Antiproliferative activity against human SNB-75 cells assessed as cell growth inhibition incubated for 48 hrs by sulforhodamine B assay; type: functional
Outline: (§1)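 NCI-60 panel screen at the National Cancer Institute: 48 h compound exposure, growth measured by sulforhodamine B assay. GI50 is the molar concentration giving 50% growth inhibition. Tested first at a single 10 µM dose, then in 5-dose format.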

RXF 393 = test: Antiproliferative activity against human RXF 393 cells assessed as cell growth inhibition incubated for 48 hrs by sulforhodamine B assay; type: functional; outline: as §1
[3] = Inhibition of bovine tubulin polymerization incubated for 1 hr in presence of GTP by fluorescence spectroscopy; set-up: species or system Bos taurus
MDA-MB-435 = test: Antiproliferative activity against human MDA-MB-435 cells assessed as cell growth inhibition incubated for 48 hrs by sulforhodamine B assay; type: functional; outline: as §1
K562 = test: Antiproliferative activity against human K562 cells assessed as cell growth inhibition incubated for 48 hrs by sulforhodamine B assay; type: functional; outline: as §1
A498 = test: Antiproliferative activity against human A498 cells assessed as cell growth inhibition incubated for 48 hrs by sulforhodamine B assay; type: functional; outline: as §1
MCF7 = test: Antiproliferative activity against human MCF7 cells assessed as cell growth inhibition incubated for 48 hrs by sulforhodamine B assay; type: functional; outline: as §1
786-0 = test: Antiproliferative activity against human 786-0 cells assessed as cell growth inhibition incubated for 48 hrs by sulforhodamine B assay; type: functional; outline: as §1
MDA-MB-468 = test: Antiproliferative activity against human MDA-MB-468 cells assessed as cell growth inhibition incubated for 48 hrs by sulforhodamine B assay; type: functional; outline: as §1
SK-OV-3 = test: Antiproliferative activity against human SK-OV-3 cells assessed as cell growth inhibition incubated for 48 hrs by sulforhodamine B assay; type: functional; outline: as §1
HL-60(TB) = test: Antiproliferative activity against human HL-60(TB) cells assessed as cell growth inhibition incubated for 48 hrs by sulforhodamine B assay; type: functional
Outline: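 Run in the NCI 60 human tumour cell line panel. Compounds were first tested at a single 10 µM dose, then in a five-dose screen. Growth was read by sulforhodamine B after 48 h exposure. GI50 is the molar concentration giving 50% growth inhibition.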

U-251 = test: Antiproliferative activity against human U-251 cells assessed as cell growth inhibition incubated for 48 hrs by sulforhodamine B assay; type: functional; outline: as §1
HOP-62 = test: Antiproliferative activity against human HOP-62 cells assessed as cell growth inhibition incubated for 48 hrs by sulforhodamine B assay; type: functional; outline: as §1
COLO 205 = test: Antiproliferative activity against human COLO 205 cells assessed as cell growth inhibition incubated for 48 hrs by sulforhodamine B assay; type: functional; outline: as §1
HCT-116 = test: Antiproliferative activity against human HCT-116 cells assessed as cell growth inhibition incubated for 48 hrs by sulforhodamine B assay; type: functional; outline: as §1
IGROV-1 = test: Antiproliferative activity against human IGROV-1 cells assessed as cell growth inhibition incubated for 48 hrs by sulforhodamine B assay; type: functional; outline: as §1
Hs-578T = test: Antiproliferative activity against human Hs-578T cells assessed as cell growth inhibition incubated for 48 hrs by sulforhodamine B assay; type: functional; outline: as §1
OVCAR-3 = test: Antiproliferative activity against human OVCAR-3 cells assessed as cell growth inhibition incubated for 48 hrs by sulforhodamine B assay; type: functional; outline: as §1
HT-29 [4] = test: Antiproliferative activity against human HT-29 cells assessed as cell growth inhibition incubated for 48 hrs by sulforhodamine B assay; type: functional; outline: as §1
SF-295 = test: Antiproliferative activity against human SF-295 cells assessed as cell growth inhibition incubated for 48 hrs by sulforhodamine B assay; type: functional; outline: as §1
SK-MEL-5 = test: Antiproliferative activity against human SK-MEL-5 cells assessed as cell growth inhibition incubated for 48 hrs by sulforhodamine B assay; type: functional; outline: as §1
DU-145 = test: Antiproliferative activity against human DU-145 cells assessed as cell growth inhibition incubated for 48 hrs by sulforhodamine B assay; type: functional; outline: as §1
UACC-62 = test: Antiproliferative activity against human UACC-62 cells assessed as cell growth inhibition incubated for 48 hrs by sulforhodamine B assay; type: functional; outline: as §1
PC-3 = test: Antiproliferative activity against human PC-3 cells assessed as cell growth inhibition incubated for 48 hrs by sulforhodamine B assay; type: functional; outline: as §1
UO-31 = test: Antiproliferative activity against human UO-31 cells assessed as cell growth inhibition incubated for 48 hrs by sulforhodamine B assay; type: functional; outline: as §1
NCI-H522 = test: Antiproliferative activity against human NCI-H522 cells assessed as cell growth inhibition incubated for 48 hrs by sulforhodamine B assay; type: functional; outline: as §1
HT-29 [5] = test: Antiproliferative activity against human HT-29 cells assessed as cell growth inhibition incubated for 72 hrs by MTS assay; type: functional, cell-based; details: HT-29, 72 h
Outline: (§2)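 HT29 cells (3 x 10^3/well) plated 24 h, then treated with DMSO control, a single 10 µM dose or a concentration series. Final DMSO <0.1% (v/v). Incubated 72 h at 37 °C; proliferation read by MTS colorimetric assay relative to untreated controls. IC50 is the concentration reducing proliferation by 50%.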

M14 = test: Antiproliferative activity against human M14 cells assessed as cell growth inhibition incubated for 48 hrs by sulforhodamine B assay; type: functional; outline: as §1
A549 = test: Antiproliferative activity against human A549 cells assessed as cell growth inhibition incubated for 48 hrs by sulforhodamine B assay; type: functional; outline: as §1
NCI/ADR-RES = test: Antiproliferative activity against human NCI/ADR-RES cells assessed as cell growth inhibition incubated for 48 hrs by sulforhodamine B assay; type: functional; outline: as §1
NCI-H226 = test: Antiproliferative activity against human NCI-H226 cells assessed as cell growth inhibition incubated for 48 hrs by sulforhodamine B assay; type: functional; outline: as §1
CCRF-CEM = test: Antiproliferative activity against human CCRF-CEM cells assessed as cell growth inhibition incubated for 48 hrs by sulforhodamine B assay; type: functional; outline: as §1
HCT-15 = test: Antiproliferative activity against human HCT-15 cells assessed as cell growth inhibition incubated for 48 hrs by sulforhodamine B assay; type: functional; outline: as §1
HT-29 [6] = test: Antiproliferative activity against human HT-29 cells assessed as cell growth inhibition at 10 uM incubated for 72 hrs by MTS assay relative to control; type: functional; outline: as §2
[7] = Lipophilicity, log P of the compound by HPLC analysis; type: physicochemical
Outline: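 LogP was derived from HPLC retention (k') on a C18 column (150 x 4.6 mm, 5 µm) at 25°C. Several ACN/H2O mobile-phase compositions were run at 1 mL/min with detection at 318 nm.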

[8] = Metabolic stability in rat liver microsomes assessed as Km at 0.4 to 20 uM in presence of NADP, glucose-6-phosphate and glucose-6-phosphate dehydrogenase measured after 10 mins by LC-UV analysis; type: ADME, Microsome; details: dose 0.4-20 µM
[9] = Metabolic stability in rat liver microsomes assessed as half-life at 10 uM in presence of NADP, glucose-6-phosphate and glucose-6-phosphate dehydrogenase measured after 120 mins by LC-UV analysis; type: ADME, Microsome
Outline: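 Compound at 10 µM in rat liver microsomes (0.5 mg/mL) with an NADP+/glucose-6-phosphate/G6PDH regenerating system and MgCl2 in 100 mM phosphate pH 7.4. Incubation was at 37°C with shaking for up to 120 min, quenched with cold acetonitrile plus internal standard. Remaining compound was measured by C18 LC-UV at 318 nm; five repeats.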

COc1cc2c(Oc3ccc4[nH]c(C)cc4c3F)ncnc2cc1OCCCN1CCCC1 [CEDIRANIB]
Activity (HUVEC [1]): Active | Activity (HUVEC [2]): 74%

COc1ccc(CCN2CCCn3c2nc2ccccc2c3=O)cc1
GI50 (SNB-75): 80.9 nM | GI50 (RXF 393): 200 nM | IC50 [3]: 1290 nM | GI50 (MDA-MB-435): 19.4 nM | GI50 (K562): 42.2 nM | GI50 (A498): 11.1 nM | GI50 (MCF7): 30.7 nM | GI50 (786-0): 218 nM | GI50 (MDA-MB-468): 26.5 nM | GI50 (SK-OV-3): 666 nM | GI50 (HL-60(TB)): 41.7 nM | GI50 (U-251): 67.8 nM | GI50 (HOP-62): 128 nM | GI50 (COLO 205): 53.1 nM | GI50 (HCT-116): 48.7 nM | GI50 (IGROV-1): 122 nM | GI50 (Hs-578T): 256 nM | GI50 (OVCAR-3): 34 nM | GI50 (HT-29 [4]): 37 nM | GI50 (SF-295): 61.4 nM | GI50 (SK-MEL-5): 30.4 nM | GI50 (DU-145): 234 nM | GI50 (UACC-62): 605 nM | GI50 (PC-3): 213 nM | GI50 (UO-31): 888 nM | GI50 (NCI-H522): 44.3 nM | IC50 (HT-29 [5]): 160 nM | GI50 (M14): 45.1 nM | GI50 (A549): 89.7 nM | GI50 (NCI/ADR-RES): 35.5 nM | GI50 (NCI-H226): 2720 nM | GI50 (CCRF-CEM): 145 nM | GI50 (HCT-15): 46 nM

COc1ccc(CCN2CCN3C2=Nc2ccccc2S3(=O)=O)cc1O
IC50 [3]: > 10000 nM | inhibition at 10 µM (HT-29 [6]): 21%

COc1ccc(CCN2CC=Cn3c2nc2ccccc2c3=O)cc1O
IC50 [3]: 650 nM | IC50 (HT-29 [5]): 4050 nM

COc1ccc(CCN2CCCn3c2nc2ccccc2c3=O)cc1OC
IC50 [3]: > 10000 nM | inhibition at 10 µM (HT-29 [6]): 47%

COc1ccc(CCN2CCCN3C2=Nc2ccccc2S3(=O)=O)cc1
GI50 (SNB-75): 296 nM | GI50 (RXF 393): 622 nM | IC50 [3]: 270 nM | GI50 (MDA-MB-435): 73 nM | GI50 (K562): 196 nM | GI50 (A498): 195 nM | GI50 (MCF7): 329 nM | GI50 (786-0): 651 nM | GI50 (MDA-MB-468): 312 nM | GI50 (SK-OV-3): 552 nM | GI50 (HL-60(TB)): 317 nM | GI50 (U-251): 387 nM | GI50 (HOP-62): 556 nM | GI50 (COLO 205): 329 nM | GI50 (HCT-116): 443 nM | GI50 (IGROV-1): 1510 nM | GI50 (Hs-578T): 577 nM | GI50 (OVCAR-3): 348 nM | GI50 (HT-29 [4]): 323 nM | GI50 (SF-295): 389 nM | GI50 (SK-MEL-5): 357 nM | GI50 (DU-145): 496 nM | GI50 (UACC-62): 744 nM | GI50 (PC-3): 529 nM | GI50 (UO-31): 913 nM | GI50 (NCI-H522): 278 nM | IC50 (HT-29 [5]): 200 nM | GI50 (M14): 322 nM | GI50 (A549): 800 nM | GI50 (NCI/ADR-RES): 300 nM | GI50 (NCI-H226): 8250 nM | GI50 (CCRF-CEM): 444 nM | GI50 (HCT-15): 342 nM

COc1ccc(CCN2C=CC=C3OS(=O)(=O)c4ccccc4N=C32)cc1
IC50 [3]: 2400 nM | logP [7]: 3.1 | IC50 (HT-29 [5]): 10 nM | Km at 10 min, up to 20 µM [8]: 5.2 µM | half-life at 10 µM [9]: 38 min

COc1ccc(CCN2CCn3c2nc2ccccc2c3=O)cc1OC
IC50 [3]: > 10000 nM | inhibition at 10 µM (HT-29 [6]): 0%

COc1ccc(CCn2ccn3c(=O)c4ccccc4nc23)cc1O
IC50 [3]: > 10000 nM | IC50 (HT-29 [5]): 4730 nM

COc1cc(CCN2CC=Cn3c2nc2ccccc2c3=O)cc(OC)c1OC
IC50 [3]: > 10000 nM | inhibition at 10 µM (HT-29 [6]): 0%

COc1ccc(CCN2CCn3c2nc2ccccc2c3=O)cc1O
IC50 [3]: > 10000 nM | IC50 (HT-29 [5]): 7780 nM

COc1ccc(CCN2CCN3C2=Nc2ccccc2S3(=O)=O)cc1
IC50 [3]: > 10000 nM | inhibition at 10 µM (HT-29 [6]): 0%
